Source: ChEMBL document CHEMBL1146552, “Cytotoxic diterpenes from Scoparia dulcis” (2003)
Where a name gives a salt, the structure may show the parent alone. The source made the active and inactive calls. The rule behind the calls is not given here.

Tests used:
[1] = (§1) Cytotoxicity against human SCL37'6 cells by MTT assay; assay type: functional; conditions: read-out: ED50 (the source's name)
In short: (§2)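 Human stomach cancer cells grown in RPMI-1640 complete medium; test materials prepared and cells cultured in medium with 0.25% DMSO. Serial dilutions at 250, 125, 62.5, 31.25 and 15.63 μg/mL, three replicates per concentration. Percent mortality by MTT, with cells in medium or medium-DMSO taken as 100% survival; ED50 (μM) derived, mean ± standard error. Vinblastine sulfate and mitomycin C as positive controls.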

[2] = (§3) Cytotoxicity against human SCL cells by MTT assay; assay type: functional; conditions: read-out: ED50 (the source's name); in short: as §2
[3] = tested on: NUGC-4; assay: Cytotoxicity against human NUGC4 cells by MTT assay; assay type: functional; conditions: for EC50: read-out: ED50 (the source's name); in short: as §2
[4] = Cytotoxicity against human SCL6 cells by MTT assay; assay type: functional; conditions: read-out: ED50 (the source's name); in short: as §2
[5] = (§4) Cytotoxicity against human SCL9 cells by MTT assay; assay type: functional; conditions: read-out: ED50 (the source's name); in short: as §2
[6] = (§5) Cytotoxicity against human KATO III cells by MTT assay; assay type: functional, KATO III cell; conditions: read-out: ED50 (the source's name); in short: as §2
[7] = tested on: SCL-6 (Homo sapiens); assay: Cytotoxicity against human SCL6 cells by MTT assay
[8] = tested on: SCL37'6; assay: as §1; assay type: functional; in short: as §2
[9] = tested on: SCL; assay: as §3; assay type: functional; in short: as §2
[10] = tested on: SCL9; assay: as §4; assay type: functional; in short: as §2
[11] = tested on: KATO III cell; assay: as §5; assay type: functional; in short: as §2

SMILES	EC50 [1]	EC50 [2]	EC50 [3]	EC50 [4]	EC50 [5]	EC50 [6]	Activity [7]	Activity [8]	Activity [9]	Activity [3]	Activity [10]	Activity [11]
CC1(C)[C@@H](O)CC[C@@]2(C)[C@H]1[C@H](OC(=O)c1ccccc1)C[C@H]1CC(=O)[C@]3(C)CC[C@]12C3	45.8 µM	19.5 µM	123 µM	62.9 µM	57.9 µM	71.7 µM						
CC1(C)CC[C@]2(C)CC[C@]3(C)[C@H]4CC=C5[C@@H](CC[C@H](O)C5(C)C)[C@]4(C)CC[C@@]3(C)[C@@H]2C1							inactive	inactive	inactive	inactive	inactive	inactive
COc1ccc2[nH]c(=O)oc2c1							inactive	inactive	inactive	inactive	inactive	inactive
C[C@@]12CC[C@]3(C1)[C@H](CC2=O)C[C@@H](OC(=O)c1ccccc1)[C@@H]1[C@]3(C)CCC[C@]1(C)C(=O)O [4-EPI-SCOPADULCIC ACID B]	59.3 µM	37 µM	110 µM	137 µM	48.3 µM	124 µM						
C[C@@]12CC[C@]3(C1)[C@@H](C[C@@H](OC(=O)c1ccccc1)[C@H]1[C@](C)(CO)CCC[C@@]13C)C[C@@H]2O [DULCIDIOL]	42.6 µM	45.3 µM	105 µM	46 µM	41.6 µM	29 µM						
CO[C@@]12[C@H](COC(N)=O)C3=C(C(=O)C(C)=C(N)C3=O)N1C[C@@H]1N[C@@H]12 [MITOMYCIN]	19 µM	20.2 µM	19.1 µM	20.7 µM	17.4 µM	49 µM						
C=C1C[C@@H](OC(=O)c2ccccc2)C2[C@](C)(CO)CCC[C@]2(C)[C@@H]1CC/C(C)=C/CO (some centres undefined) [SCOPADIOL]	8.9 µM	22.8 µM	16.6 µM	12.2 µM	12.2 µM	9.7 µM						
C[C@@]12CC[C@]3(C1)[C@H](CC2=O)C[C@@H](OC(=O)c1ccccc1)[C@H]1[C@](C)(CO)CCC[C@@]13C [SCOPADULCIOL]	24.4 µM	22 µM	33.3 µM	32.8 µM	37.7 µM	35.5 µM						
CC[C@]1(O)C[C@@H]2CN(CCc3c([nH]c4ccccc34)[C@@](C(=O)OC)(c3cc4c(cc3OC)N(C)[C@H]3[C@@](O)(C(=O)OC)[C@H](OC(C)=O)[C@]5(CC)C=CCN6CC[C@]43[C@@H]65)C2)C1 [VINBLASTINE SULFATE]	5.3 µM	5.9 µM	5.3 µM	6.1 µM	5.3 µM	6.1 µM						
